Measured values reported in ChEMBL document CHEMBL3758117, “Discovery of indeno[1,2-b]quinoxaline derivatives as potential anticancer agents” (Eur J Med Chem, 2016).
pIC50: −log10 of the molar value. Active and inactive are the calls of the source. The calls are words filed in the database; no cut-off is given here.

Tests used:
MRC5 [1] = experiment: Antiproliferative activity against human MRC5 cells after 72 hrs by XTT assay; type: cell-based; conditions: MRC5, 72 h
How it was run: (§1)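 Cells kept as monolayers in DMEM with 10% FBS, penicillin, streptomycin and amphotericin at 37°C, 5% CO2. Seeded at 5 x 10³ cells/well and exposed to compound for 72 h in medium with 10% FBS. XTT plus electron-coupling reagent added, 4 h at 37°C, absorbance read at 492 nm. Percent of control growth uses mean absorbance (n = 3). The 50% value is taken from the linear portion of the curve.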

Escherichia coli = experiment: Binding affinity to Escherichia coli negative supercoiled pBR322 DNA at 10 uM after 12 hrs by ethidium bromide staining based agarose gel electrophoresis
How it was run: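 Negatively supercoiled pBR322 (400 ng) in TE buffer pH 8.0 was incubated with compound at 10 μM for 12 h at room temperature. Loading buffer with sarkosyl was added. Samples were run on 1% agarose at 6 V/cm for 2.5 h in TAE pH 8.5, stained with ethidium bromide and photographed under UV.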

[2] = target: T1, DNA topoisomerase 1 (Homo sapiens) (UniProt P11387); experiment: Inhibition of human DNA topoisomerase 1-mediated relaxation of supercoiled pBR322 DNA at 100 uM after 30 mins by ethidium bromide staining based agarose gel electrophoresis
T1 sequence (whole entry): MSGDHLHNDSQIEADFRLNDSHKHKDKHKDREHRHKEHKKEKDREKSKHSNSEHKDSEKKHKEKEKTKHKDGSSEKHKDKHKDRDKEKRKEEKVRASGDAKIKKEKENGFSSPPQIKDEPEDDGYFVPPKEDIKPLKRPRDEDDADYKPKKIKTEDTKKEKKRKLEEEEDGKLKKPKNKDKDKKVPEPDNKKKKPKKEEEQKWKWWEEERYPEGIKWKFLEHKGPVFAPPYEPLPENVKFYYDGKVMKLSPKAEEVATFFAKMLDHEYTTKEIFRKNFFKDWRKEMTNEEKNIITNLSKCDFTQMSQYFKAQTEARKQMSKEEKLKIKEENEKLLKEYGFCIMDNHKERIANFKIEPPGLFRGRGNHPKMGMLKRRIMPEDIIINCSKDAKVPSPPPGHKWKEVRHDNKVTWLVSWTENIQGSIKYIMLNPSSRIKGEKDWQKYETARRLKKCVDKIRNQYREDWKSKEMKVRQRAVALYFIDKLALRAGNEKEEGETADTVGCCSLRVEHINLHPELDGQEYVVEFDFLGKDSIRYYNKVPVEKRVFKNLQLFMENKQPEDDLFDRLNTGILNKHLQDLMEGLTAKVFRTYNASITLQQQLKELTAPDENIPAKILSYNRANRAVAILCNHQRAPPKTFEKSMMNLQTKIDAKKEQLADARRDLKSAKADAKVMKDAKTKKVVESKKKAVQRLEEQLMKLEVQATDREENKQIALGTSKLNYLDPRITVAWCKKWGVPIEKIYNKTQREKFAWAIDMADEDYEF
How it was run: (§2)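 Human topo I or topo II (2 units) was reacted with 0.2 μg supercoiled pBR322 in 20 μl Tris-HCl pH 7.5 containing KCl, DTT, EDTA, MgCl2 and BSA, with DMSO held at 0.5%, for 30 min at 37°C. The reaction was stopped with SDS. Samples were run on 1% agarose in Tris-acetate/EDTA at 1.5 V/cm for 2-3 h and stained with ethidium bromide. Relaxation was quantified by densitometry of the supercoiled band area.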

MDA-MB-231 = experiment: Antiproliferative activity against human MDA-MB-231 cells after 72 hrs by XTT assay; type: functional, cell-based; conditions: MDA-MB-231, 72 h; how it was run: as §1
[3] = Antiproliferative activity against human H1299 cells after 72 hrs by XTT assay; type: functional, cell-based; conditions: NCI-H1299, 72 h; how it was run: as §1
[4] = target: DNA topoisomerase 2-alpha (Homo sapiens) (UniProt P11388); experiment: Inhibition of human DNA topoisomerase 2-mediated relaxation of supercoiled pBR322 DNA at 100 uM after 30 mins by ethidium bromide staining based agarose gel electrophoresis; how it was run: as §2
[5] = Antiproliferative activity against human HuH7 cells after 72 hrs by XTT assay; type: functional, cell-based; conditions: Huh-7, 72 h; how it was run: as §1
[6] = target: T1, DNA topoisomerase 1 (Homo sapiens); experiment: Inhibition of human DNA topoisomerase 1-mediated relaxation of supercoiled pBR322 DNA at 10 uM after 30 mins by ethidium bromide staining based agarose gel electrophoresis; how it was run: as §2
[7] = Antiproliferative activity against human PC3 cells after 72 hrs by XTT assay; type: functional, cell-based; conditions: PC-3, 72 h; how it was run: as §1
MRC5 [8] = experiment: Selectivity index, ratio of IC50 for human MRC5 cells to IC50 for human PC3 cells; type: functional
[9] = Selectivity index, ratio of IC50 for human MRC5 cells to IC50 for human H1299 cells; type: functional
Huh-7 = experiment: Selectivity index, ratio of IC50 for human MRC5 cells to IC50 for human HuH7 cells; type: functional
MRC5 [10] = experiment: Selectivity index, ratio of IC50 for human MRC5 cells to IC50 for human MDA-MB-231 cells; type: functional
[11] = target: DNA topoisomerase 2-alpha (Homo sapiens) (UniProt P11388); experiment: Inhibition of human DNA topoisomerase 2-mediated relaxation of supercoiled pBR322 DNA at 10 uM after 30 mins by ethidium bromide staining based agarose gel electrophoresis; how it was run: as §2

Chain of DNA topoisomerase 2-alpha (Homo sapiens) (P11388 whole entry): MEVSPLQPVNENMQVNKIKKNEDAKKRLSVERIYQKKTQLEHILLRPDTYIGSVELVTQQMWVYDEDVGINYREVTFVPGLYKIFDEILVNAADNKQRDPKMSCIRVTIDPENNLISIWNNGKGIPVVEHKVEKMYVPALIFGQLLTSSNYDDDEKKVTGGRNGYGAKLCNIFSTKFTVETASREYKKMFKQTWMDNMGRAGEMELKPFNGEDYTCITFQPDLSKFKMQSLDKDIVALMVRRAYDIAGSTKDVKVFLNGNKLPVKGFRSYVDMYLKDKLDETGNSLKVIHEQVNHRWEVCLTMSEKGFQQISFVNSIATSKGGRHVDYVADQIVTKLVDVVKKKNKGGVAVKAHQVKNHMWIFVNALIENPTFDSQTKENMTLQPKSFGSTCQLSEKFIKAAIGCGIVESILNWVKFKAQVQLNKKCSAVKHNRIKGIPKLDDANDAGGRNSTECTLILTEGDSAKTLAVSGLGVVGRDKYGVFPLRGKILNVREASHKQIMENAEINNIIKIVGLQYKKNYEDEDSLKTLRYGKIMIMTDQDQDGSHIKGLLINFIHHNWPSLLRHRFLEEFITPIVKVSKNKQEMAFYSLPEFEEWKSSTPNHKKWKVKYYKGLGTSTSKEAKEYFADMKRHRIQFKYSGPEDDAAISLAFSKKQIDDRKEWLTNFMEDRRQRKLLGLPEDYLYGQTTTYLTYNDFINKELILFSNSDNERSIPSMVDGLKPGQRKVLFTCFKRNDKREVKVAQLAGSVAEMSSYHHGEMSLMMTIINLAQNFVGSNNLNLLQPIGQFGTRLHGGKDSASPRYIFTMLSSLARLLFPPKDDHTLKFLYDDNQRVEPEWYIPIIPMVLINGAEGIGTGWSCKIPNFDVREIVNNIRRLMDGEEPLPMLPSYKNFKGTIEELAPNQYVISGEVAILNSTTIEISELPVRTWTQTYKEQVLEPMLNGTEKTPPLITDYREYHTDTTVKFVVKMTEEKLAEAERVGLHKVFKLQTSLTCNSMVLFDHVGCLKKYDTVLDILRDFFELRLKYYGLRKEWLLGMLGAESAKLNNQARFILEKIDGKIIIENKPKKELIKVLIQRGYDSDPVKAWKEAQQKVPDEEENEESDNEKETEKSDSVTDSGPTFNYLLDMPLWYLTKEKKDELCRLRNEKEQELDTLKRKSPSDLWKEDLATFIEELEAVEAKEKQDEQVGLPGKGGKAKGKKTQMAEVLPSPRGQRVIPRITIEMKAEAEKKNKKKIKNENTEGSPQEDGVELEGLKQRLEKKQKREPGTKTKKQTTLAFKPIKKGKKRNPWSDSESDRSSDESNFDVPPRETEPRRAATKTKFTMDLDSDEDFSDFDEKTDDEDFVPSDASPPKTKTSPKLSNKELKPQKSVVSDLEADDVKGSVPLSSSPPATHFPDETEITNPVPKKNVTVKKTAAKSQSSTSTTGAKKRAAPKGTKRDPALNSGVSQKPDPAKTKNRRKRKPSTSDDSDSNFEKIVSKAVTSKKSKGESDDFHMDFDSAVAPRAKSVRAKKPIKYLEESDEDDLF

SMILES	pIC50 (MRC5 [1])	Activity (Escherichia coli)	topoisomerase 1 inhibition (active/inactive) [2]	pIC50 (MDA-MB-231)	pIC50 [3]	inhibition call (active/not active) [4]	pIC50 [5]	inhibition [6]	pIC50 [7]	Ratio IC50 (MRC5 [8])	Ratio IC50 [9]	Ratio IC50 (Huh-7)	Ratio IC50 (MRC5 [10])	topoisomerase 2 inhibition (active/not active) [11]
O=C1c2ccccc2-c2nc3c(CN4CCCCC4)cccc3nc21	4.59	inactive	Active	< 5.00	< 5.00	inactive	< 5.00	inactive	< 5.00					
CC[C@@]1(O)C(=O)OCc2c1cc1n(c2=O)Cc2cc3c(CN(C)C)c(O)ccc3nc2-1 [TOPOTECAN]	5.37			> 7.00					5.03	0.45	0.71	0.49	>42.5	
Cl.c1ccc2c(c1)/C(=N\OCCN1CCCC1)c1nc3ccccc3nc1-2	4.75	inactive	Active	5.31	5.15	Active	5.19	Active	5.07	2.07	2.51	2.73	3.59	inactive
Cc1cccc2nc3c(nc12)-c1ccccc1C3=O	4.06	inactive		< 5.00	< 5.00		< 5.00		< 5.00					
O=C1c2ccccc2-c2nc3c(C(=O)NCCN4CCCC4)cccc3nc21	5.10	inactive	Active	5.18	4.95	Active	5.07	Active	4.92	0.67	0.71	0.94	1.22	inactive
CN(C)CCCO/N=C1\c2ccccc2-c2nc3c(CN(C)C)cccc3nc21.Cl	6.06	Active	Active	6.05	6.09	Active	6.12	Active	6.11	1.13	1.09	1.17	0.98	inactive
O/N=C\c1cccc2nc3c(nc12)-c1ccccc1/C3=N/O	5.18	inactive	inactive	4.97	5.09	inactive	5.06		5.02	0.69	0.8	0.76	0.61	
O/N=C1\c2ccccc2-c2nc3ccccc3nc21	4.29	inactive	inactive	< 5.00	< 5.00	inactive	< 5.00		< 5.00					
O=C1c2ccccc2-c2nc3c(CN4CCCC4)cccc3nc21	5.01	inactive	Active	< 5.00	< 5.00	inactive	5.16	inactive	< 5.00			1.4		
CN(C)CCCO/N=C1\c2ccccc2-c2nc3c(C(=O)O)cccc3nc21	4.82	inactive	inactive	< 5.00	< 5.00	inactive	< 5.00		< 5.00					
Cc1cccc2nc3c(nc12)-c1ccccc1/C3=N\OCCCN(C)C.Cl	5.10	inactive	Active	5.16	5.14	Active	5.23	Active	5.15	1.12	1.08	1.34	1.13	inactive
C(=N\OCCN1CCCC1)/c1cccc2nc3c(nc12)-c1ccccc1/C3=N\OCCN1CCCC1.Cl	6.04	Active	Active	6.00	5.22	Active	6.11	Active	5.29	0.18	0.15	1.17	0.9	Active
O=C1c2ccccc2-c2nc3c(CN4CCOCC4)cccc3nc21	4.02	inactive	inactive	< 5.00	< 5.00	inactive	< 5.00		< 5.00					
O=C1c2ccccc2-c2nc3ccccc3nc21	4.07	inactive		< 5.00	< 5.00		< 5.00		< 5.00					
O=C1c2ccccc2-c2nc3c(CN4CCC(N5CCCCC5)CC4)cccc3nc21	4.05	inactive	inactive	< 5.00	< 5.00	inactive	< 5.00		< 5.00					
CN(C)Cc1cccc2nc3c(nc12)-c1ccccc1C3=O	4.11	inactive	Active	< 5.00	< 5.00	inactive	< 5.00	inactive	< 5.00					
COc1ccc2c(c1)/C(=N\OCCN1CCCC1)c1c-2c(O)nc2ccccc12			Active			Active		Active						Active
O=C1c2ccccc2-c2nc3c(C(=O)O)cccc3nc21	4.15	inactive		< 5.00	< 5.00		< 5.00		< 5.00					
O=C1c2ccccc2-c2nc3c(C(=O)NCCN4CCOCC4)cccc3nc21	4.05	inactive	inactive	< 5.00	< 5.00	inactive	< 5.00		< 5.00					
O=Cc1cccc2nc3c(nc12)-c1ccccc1C3=O	4.10	inactive	inactive	< 5.00	< 5.00	inactive	< 5.00		< 5.00					
